LEDGF integ inh – blockers of LEDGF/p75-dependent integrase strand transfer – biochemical, TR-FRET, high throughput, primary screen; HIV-1 integrase (with human LEDGF/p75); TR-FRET IN-LEDGF/p75 DNA integration, Eu/Cy5; inhibition, % at 3.7 µM; actives 0.64% (n = 370,000);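 active = inhibition above the screen-wide mean plus 3 SD, cut at about 13% in these data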;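 also: signal is the Cy5 over europium emission ratio at 671 and 618 nm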
MBD2 DNA inh – inhibitors of MBD2 binding to methylated DNA, primary screen, biochemical, TR-FRET, DNA-binding domain, human; Methyl-CpG-binding domain protein 2 (Homo sapiens), Q9UBB5; MBD2 binding to methylated oligonucleotide; inhibition, % at 4.4 µM; actives 0.31% (n = 370,000); in the data active = inhibition above about 13%
TDP2 inh – human TDP2 enzyme inhibitors, primary screen, biochemical, epi absorbance, recombinant enzyme; Tyrosyl-DNA phosphodiesterase 2 (Homo sapiens), O95551; T5PNP hydrolysis, p-nitrophenol absorbance 415 nm; inhibition, % at 12.8 µM; actives 0.34% (n = 370,000); AID 720702, 2013;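 active = inhibition above the mean of all tested compounds plus 3 SD, set per campaign, cut at about 25% in these data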
Target sequence (O95551 whole entry, looked up): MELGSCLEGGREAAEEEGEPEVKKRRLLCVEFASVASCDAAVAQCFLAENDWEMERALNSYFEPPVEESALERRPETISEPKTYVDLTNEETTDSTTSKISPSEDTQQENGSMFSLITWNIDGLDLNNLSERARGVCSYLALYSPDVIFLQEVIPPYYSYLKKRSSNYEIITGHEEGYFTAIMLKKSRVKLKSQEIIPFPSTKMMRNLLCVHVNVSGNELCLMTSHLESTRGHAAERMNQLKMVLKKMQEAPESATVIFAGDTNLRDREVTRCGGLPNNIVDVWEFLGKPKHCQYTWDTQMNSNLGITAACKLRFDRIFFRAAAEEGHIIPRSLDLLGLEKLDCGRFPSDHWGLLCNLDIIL
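Read-out basis: percent inhibition. System: recombinant human TDP2. Buffer or medium: Mg2+-containing Tris-HCl buffer, pH 7.5. Repeats: single replicate. Timing: reaction 2 h, 37 °C. Benchmarks: high control without enzyme, low control DMSO plus TDP2. Probe or stimulus: 5 mM T5PNP. Doses: 12.8 µM only. Measured by: epi absorbance of p-nitrophenol freed from T5PNP by hydrolysis.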
UHRF1 binding – UHRF1 methylated DNA binding inhibitors, primary screen, counter-screen for MBD2 inhibitor project, biochemical, TR-FRET, human UHRF1, single concentration; AID 687016, 2013; E3 ubiquitin-protein ligase UHRF1 (Homo sapiens), Q96T88; inhibition, % at 4.4 µM; actives 0.75% (n = 370,000); UHRF1 binding to methylated oligo; in the data active = inhibition above about 21%;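 also: UHRF1 SRA domain binding a hemimethylated CpG hairpin DNA probe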
IN multimer up – HIV-1 IN multimer formation enhancers, counter-screen for LEDGF/p75 integration inhibitor project, biochemical, TR-FRET. shares compounds with LEDGF integ inh. TR-FRET HIV-1 integrase multimerization. activation, % at 7.7 µM. actives 17% (n = 2,000). AID 1053131, 2014; in the data active = activation above about 8.9%
TR-FRET interf – TR-FRET optical interference artefacts, confirmation, artefact control for LEDGF/p75-dependent integration inhibitor project, biochemical, HIV-1 IN multimerization; shares compounds with LEDGF integ inh; TR-FRET optical interference counterscreen; inhibition, % at 7.7 µM; 2,000 tested, under 10 active; AID 1053135, 2014;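 active = inhibition above the mean over all tested compounds plus 3 SD, which no compound reached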
IN-LEDGF confirm – inhibitors of HIV-1 IN-LEDGF/p75 DNA integration, confirmation, biochemical, TR-FRET; actives 36% (n = 2,000); TR-FRET LEDGF/p75-dependent HIV-1 integration; inhibition, % at 3.7 µM; shares compounds with LEDGF integ inh; AID 1053136, 2014; in the data active = inhibition above about 14%
Of the large screens only hits and unclear results are named; the others gave an inactive call (follow-up assays come after a bar, where shown). Only some compounds are listed: those with a hit (about 1.6% of all), similar ones and a draw of the others.

COc1ccc(S[C@]2(C(=O)N3CCN(c4ncccn4)CC3)CC(=O)N(S(=O)(=O)c3ccc(F)cc3)[C@@H]2c2ccc(OC)cc2)cc1	none
Cc1cnc(C(=O)Nc2c(-c3ccccc3)[nH][nH]c2=O)cn1	none
O=C(c1cccc(S(=O)(=O)N2CCOCC2)c1)N1CCCC1	none
O=C(Cc1ccccc1)N[C@@H]1c2ccccc2CC[C@@H]1OCc1ccccc1	none
CN(C)c1ccc(-c2[nH][nH]c(=O)c2NC(=O)c2ccc3ccccc3n2)cc1	LEDGF integ inh 31, TDP2 inh 90 | IN multimer up inactive | TR-FRET interf inactive | IN-LEDGF confirm 19
COc1cc(C=C2C(=O)C=CC2=O)ccc1O	LEDGF integ inh 93, MBD2 DNA inh 102, UHRF1 binding 97 | IN multimer up inactive | TR-FRET interf inactive | IN-LEDGF confirm 24
O=C(NCCCc1ccccc1)[C@@H]1Cc2ccccc2CN1	none
COc1ccc(OC)c(C2C(C#N)=C(N)Oc3cc(N)ccc32)c1 (stereo not drawn)	LEDGF integ inh 14 | IN multimer up inactive | TR-FRET interf inactive | IN-LEDGF confirm inactive
O=C(O)c1ccc(CN2C(=O)CSC2=S)cc1	none
Clc1ccc([C@H]2OC[C@@]3(CNCC4CC4)CS[C@H](c4ccc(Cl)cc4)N23)cc1	none
CCOc1cc(CNc2ccc(N3CCCCC3)cc2)cc(Br)c1OCC(=O)NC(C)(C)C	LEDGF integ inh 15 | IN multimer up inactive | TR-FRET interf inactive | IN-LEDGF confirm inactive
C[C@H](c1ccccc1)N1C[C@@H](COCc2ccccc2)Oc2cccc(N3CCCC3)c2S1(=O)=O	none
CC1(C)S[C@@H]2[C@H](NC(=O)[C@H](N)c3ccc(O)cc3)C(=O)N2[C@H]1C(=O)O	LEDGF integ inh 15 | IN multimer up inactive | TR-FRET interf inactive | IN-LEDGF confirm 43
CNc1ccc(Br)cc(C(=O)/C=C/c2ccc(OC)cc2OC)c1=O	LEDGF integ inh 13 | IN multimer up inactive | TR-FRET interf inactive | IN-LEDGF confirm inactive
Cc1ccccc1CN1CCN(C(=O)[C@H]2O[C@@H](n3cnc(C(N)=O)n3)[C@H](O)[C@@H]2O)CC1	none
CCN(CCn1cccn1)Cc1c(C(=O)N2CCCCCCC2)nc2ccc(Cl)cn12	LEDGF integ inh 27 | IN multimer up inactive | TR-FRET interf inactive | IN-LEDGF confirm inactive
CCCCC(=O)Nc1cccc(NC(=O)CC)c1	LEDGF integ inh 25 | IN multimer up inactive | TR-FRET interf inactive | IN-LEDGF confirm inactive
O=C(O)C(C(=O)/C=C/c1ccco1)=C1SCCS1	LEDGF integ inh 18 | IN multimer up inactive | TR-FRET interf inactive | IN-LEDGF confirm 33
Cc1ccc(Cc2c(-c3ccccc3)nc3c(Cl)cc(C(F)(F)F)cn23)cc1	LEDGF integ inh 20 | IN multimer up inactive | TR-FRET interf inactive | IN-LEDGF confirm inactive
COC1=C[C@H](C(=O)NCc2ccc(Br)cc2)[C@H](C)[C@@H](c2ccccc2)CC1=O	LEDGF integ inh 22 | IN multimer up inactive | TR-FRET interf inactive | IN-LEDGF confirm inactive
CN1C(=O)c2cc(NS(=O)(=O)c3cccc(F)c3)ccc2OC[C@@H]2O[C@H](CC(=O)O)CC[C@H]21	none
C=CCNC(=S)N1N=C(c2ccco2)CC1c1ccco1 (stereo not drawn)	LEDGF integ inh 17 | IN multimer up inactive | TR-FRET interf inactive | IN-LEDGF confirm inactive
CN(C)c1ccc(NC2=C([N+](=O)[O-])CS(=O)(=O)C2)cc1	LEDGF integ inh 24 | IN multimer up inactive | TR-FRET interf inactive | IN-LEDGF confirm inactive
CCC(CC)C(=O)N(C)c1c(C)nc2c(OCc3ccc(F)c(F)c3)cccn12	LEDGF integ inh 21 | IN multimer up inactive | TR-FRET interf inactive | IN-LEDGF confirm inactive
O=C(C=C1SCCS1)/C=C/c1ccco1	LEDGF integ inh 14 | IN multimer up inactive | TR-FRET interf inactive | IN-LEDGF confirm 35
CC(=O)N1CCN(c2ccc(N)cc2)CC1	LEDGF integ inh 26 | IN multimer up inactive | TR-FRET interf inactive | IN-LEDGF confirm inactive
CC(=O)N1CCN(c2ccc(NCc3cccc(C)c3)cc2)CC1	LEDGF integ inh 14 | IN multimer up inactive | TR-FRET interf inactive | IN-LEDGF confirm inactive
O=Cc1ccc(-c2c(-c3ccccc3)oc3c2C(OCCCCO)CCC3)o1 (stereo not drawn)	LEDGF integ inh 30 | IN multimer up inactive | TR-FRET interf inactive | IN-LEDGF confirm inactive
Cc1cnc(C)c(N(C)NC(=S)Nc2ccccc2)n1	LEDGF integ inh 16 | IN multimer up inactive | TR-FRET interf inactive | IN-LEDGF confirm inactive
CC(Sc1nnc(-c2ccccc2Br)o1)C(=O)N1CCOCC1 (stereo not drawn)	LEDGF integ inh 23 | IN multimer up inactive | TR-FRET interf inactive | IN-LEDGF confirm inactive
CCOC(=O)C(C(C)=O)c1c(Br)c(O)c(O)c2c(C(=O)c3ccc(C)cc3)coc12 (stereo not drawn)	LEDGF integ inh 26 | IN multimer up inactive | TR-FRET interf inactive | IN-LEDGF confirm 14
CCOc1cc(CNc2ccc(N3CCOCC3)cc2)cc(Br)c1OCC	LEDGF integ inh 15 | IN multimer up inactive | TR-FRET interf inactive | IN-LEDGF confirm inactive
CCOC(=O)C1=C(C)N(c2ccc(C)cc2)C(=O)/C1=C\c1cccs1	LEDGF integ inh 58 | IN multimer up inactive | TR-FRET interf inactive | IN-LEDGF confirm inactive
O=C(/C=C/c1ccc([N+](=O)[O-])cc1)/C=C/c1ccco1	LEDGF integ inh 22 | IN multimer up inactive | TR-FRET interf inactive | IN-LEDGF confirm 47
N#CC1=C(N)Oc2cc(N)ccc2C1c1cccc(F)c1 (stereo not drawn)	LEDGF integ inh 15 | IN multimer up inactive | TR-FRET interf inactive | IN-LEDGF confirm inactive
O=C(NCCN1CCC(n2c(=O)[nH]c3ccccc32)CC1)c1ccc(F)cc1	none
CCN(CC)C(=O)CC[C@H]1CC[C@]2(CCCN(C(=O)C3CCCC3)C2)O1	none
O=C(Cc1cn(Cc2ccccc2)c2ccccc12)Nc1ccc(Nc2cccnc2)cc1	none
CCOC(=O)C(C)Sc1ccc2nnc(-c3ccc(F)cc3)n2n1 (stereo not drawn)	LEDGF integ inh 15 | IN multimer up inactive | TR-FRET interf inactive | IN-LEDGF confirm inactive
COC(=O)C1CN(Cc2cn(Cc3ccc(C)cc3)nn2)CCS(=O)(=O)N1Cc1ccccc1 (stereo not drawn)	none
